Paper PMC9727797 (Molecular Biology of the Cell, 2022)

Legend:
KIRC-1 cells = assay: Preanaphase spindle monopolarity, KIRC-1 cells; type: cell-based, human; settings: 25 µM
In short: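 TP53–/– RPE-1 and KIRC-1 cells were grown in DMEM with 10% FBS, penicillin and streptomycin; KIRC-1 medium also contained 10 μM STLC. Cells on coverslips were treated overnight with increasing test-compound concentrations or DMSO. They were then methanol-fixed and stained for KIF15, tubulin and DNA. Preanaphase spindles were scored monopolar or bipolar, in triplicate with n = 100 per replicate (± SEM).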

KIF15-N700 = target: T1, KIF15-N700 (Homo sapiens, UniProt Q9NS87); assay: Microtubule gliding assay; type: biochemical; settings: 25 µM, singlicate
T1 sequence (Q9NS87 1-700 limits assumed): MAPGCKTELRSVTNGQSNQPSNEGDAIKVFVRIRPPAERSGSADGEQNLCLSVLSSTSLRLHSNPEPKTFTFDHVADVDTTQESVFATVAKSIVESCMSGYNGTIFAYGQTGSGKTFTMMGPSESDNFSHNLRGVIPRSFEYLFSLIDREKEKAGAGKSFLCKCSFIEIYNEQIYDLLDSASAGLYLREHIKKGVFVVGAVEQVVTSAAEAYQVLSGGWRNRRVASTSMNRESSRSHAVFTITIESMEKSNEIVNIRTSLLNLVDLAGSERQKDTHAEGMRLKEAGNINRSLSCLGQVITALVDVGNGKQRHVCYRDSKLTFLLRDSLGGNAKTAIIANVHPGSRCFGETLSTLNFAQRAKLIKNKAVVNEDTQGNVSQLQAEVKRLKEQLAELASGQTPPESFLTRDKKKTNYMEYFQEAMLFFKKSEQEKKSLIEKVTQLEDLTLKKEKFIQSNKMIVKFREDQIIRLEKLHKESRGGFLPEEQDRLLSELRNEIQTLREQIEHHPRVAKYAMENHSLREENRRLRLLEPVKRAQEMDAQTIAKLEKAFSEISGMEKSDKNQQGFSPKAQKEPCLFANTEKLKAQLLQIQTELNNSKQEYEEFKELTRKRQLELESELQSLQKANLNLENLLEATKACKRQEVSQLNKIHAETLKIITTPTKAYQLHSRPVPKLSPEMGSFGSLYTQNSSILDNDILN
In short: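 His6-KIF15-N700 was expressed in High Five insect cells, then purified by Ni-NTA and Superdex 200 gel filtration. Microtubule gliding was imaged every 5 s for 1 min at 100×. Velocity was taken as distance travelled in 1 min, from ≥15 microtubules at each of three slide locations (n ≥ 50 per slide). Concentration-response curves used eight concentrations from 10 nM up to 30 or 100 µM, in triplicate. Single-point derivative tests used 25 µM.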

TP53–/– RPE-1 cells = assay: STLC selection; type: cell-based, human; settings: 24 d; 10 μM STLC; some cells acquired resistance and formed colonies
RPE-1 cells = assay: Live cell imaging of metaphase duration; type: cell-based, human; settings: Munesib-1 50 µM, Fift-IN and GW108X 25 µM

Structure (SMILES): CSc1ncc2c(n1)-c1ccc(C(=O)N3CCNCC3)cc1N(C)S2(=O)=O [M-205, (6-methyl-2-(methylthio)-5,5-dioxido-6H-benzo[c]pyrimido[4,5-e][1,2]thiazin-8-yl)(piperazin-1-yl)methanone]
- monopolarity index compared with the parent compound (KIRC-1 cells): substantially increased the monopolarity index

Structure (SMILES): CSc1ncc2c(n1)-c1ccc(C(=O)O)cc1N(C)S2(=O)=O [M-201, 6-methyl-2-(methylthio)-6H-benzo[c]pyrimido[4,5-e][1,2]thiazine-8-carboxylic acid 5,5-dioxide]
- % inhibition of KIF15 microtubule gliding activity (KIF15-N700): blocked KIF15 activity as effectively as Munesib-1

Structure (SMILES): N[C@@H](CSC(c1ccccc1)(c1ccccc1)c1ccccc1)C(=O)O [STLC, S-trityl-L-cysteine]
- cell killing by STLC alone (TP53–/– RPE-1 cells): killed the majority

Structure (SMILES): O=C1Nc2ccc(C(=O)c3ccco3)cc2/C1=C/c1cc(Cl)c(O)c(Cl)c1 [GW108X, reference compound]
- metaphase duration (metaphase plate formation until anaphase onset) (RPE-1 cells): significant increase in metaphase duration

Structure (SMILES): CSc1ncc2c(n1)-c1ccc(CO)cc1N(C)S2(=O)=O [M-206, 8-(hydroxymethyl)-6-methyl-2-(methylthio)-6H-benzo[c]pyrimido[4,5-e][1,2]thiazine 5,5-dioxide]
- % inhibition of KIF15 microtubule gliding activity (KIF15-N700): blocked KIF15 activity as effectively as Munesib-1
